Active and inactive are the calls of the source. No cut-off for these calls is given here.
How the values were obtained:
Jurkat [1] = assay: Cytotoxicity against human Jurkat T cells assessed as reduction in cell viability after 72 hrs by alamar blue assay; format: cell-based
In short: (§1)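 Cells seeded at 2 × 10^4 cells/well and exposed to compound for 72 h. DMSO was the negative control and doxorubicin the positive control. AlamarBlue (1:10 dilution) was then added for 4 h at 37 °C, and absorbance was read at 590 nm.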

K562 = assay: Cytotoxicity against human K562 cells assessed as reduction in cell viability after 72 hrs by alamar blue assay; format: cell-based; settings: K562, 72 h; in short: as §1
HeLa = assay: Cytotoxicity against human HeLa cells assessed as reduction in cell viability after 72 hrs by alamar blue assay; format: cell-based; in short: as §1
Jurkat [2] = assay: Anti-inflammatory activity in PMA/ionomycin stimulated human Jurkat T cells assessed as reduction in IL-2 secretion at 20 uM preincubated for 20 mins followed by PMA/ionomycin stimulation measured after 12 hrs by ELISA; format: functional, cell-based
In short: (§2)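 Jurkat T cells seeded at 1 × 10^5 cells/well and pretreated with compound for 20 min, then stimulated with PMA (40 nM) plus ionomycin (1 μM) for 12 h at 37 °C. DMSO was the negative control and FK506 (100 nM) the positive control. IL-2 in 100 μL supernatant was measured by sandwich ELISA with streptavidin detector and TMB substrate, read at 450 nm.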

Jurkat [3] = assay: Anti-inflammatory activity in PMA/ionomycin stimulated human Jurkat T cells assessed as reduction in IL-2 secretion preincubated for 20 mins followed by PMA/ionomycin stimulation measured after 12 hrs by ELISA; format: functional, cell-based; in short: as §2

**Q.** What does the source list for `CC(C)[C@H](NC(=O)c1cc(O)c2c(c1)C(=O)c1cc(O)cc(O)c1C2=O)C(=O)O`?
**A.** IC50 (Jurkat [1]): > 10 µM; IC50 (K562): > 10 µM; IC50 (HeLa): > 10 µM; Activity (Jurkat [2]): Active

**Q.** Which IC50 (Jurkat [1]) does the source give for `O=C(O)c1cc(O)c2c(c1)C(=O)c1cc(O)cc(O)c1C2=O` [EMODIC ACID] here?
**A.** Its IC50 is over 10 µM.

**Q.** And the IC50 (K562)?
**A.** Its IC50 is over 10 µM.

**Q.** What about the IC50 (HeLa) of the same molecule?
**A.** Its IC50 is over 10 µM.

**Q.** And the Activity (Jurkat [2])?
**A.** The Activity was “Active”.

**Q.** With `COC(=O)[C@@H](NC(=O)c1cc(O)c2c(c1)C(=O)c1cc(O)cc(O)c1C2=O)C(C)C` as the molecule, how does the IC50 (Jurkat [1]) read?
**A.** Its IC50 is over 10 µM.

**Q.** What about the IC50 (K562) of the same molecule?
**A.** Its IC50 is over 10 µM.

**Q.** What about the IC50 (HeLa) of the same molecule?
**A.** The IC50 was over 10 µM.

**Q.** What about the Activity (Jurkat [2]) of the same molecule?
**A.** The Activity was “Active”.

**Q.** And the IC50 (Jurkat [3])?
**A.** Its IC50 is 4.1 µM.

**Q.** `C[C@H](NC(=O)c1cc(O)c2c(c1)C(=O)c1cc(O)cc(O)c1C2=O)C(=O)O` was tested. Which IC50 (Jurkat [1]) did it give?
**A.** The IC50 was over 10 µM.

**Q.** What about the IC50 (K562) of the same molecule?
**A.** Its IC50 is over 10 µM.

**Q.** What about the IC50 (HeLa) of the same molecule?
**A.** Its IC50 is over 10 µM.

**Q.** And the Activity (Jurkat [2])?
**A.** The Activity was “Active”.

**Q.** `C=CC[C@@H]1/C=C(\C)C[C@H](C)C[C@H](OC)[C@H]2O[C@@](O)(C(=O)C(=O)N3CCCC[C@H]3C(=O)O[C@H](/C(C)=C/[C@@H]3CC[C@@H](O)[C@H](OC)C3)[C@H](C)[C@@H](O)CC1=O)[C@H](C)C[C@@H]2OC` [TACROLIMUS ANHYDROUS] was tested. Which IC50 (Jurkat [3]) did it give?
**A.** Its IC50 is 5.8 µM.

**Q.** For `CCC(C)[C@H](NC(=O)c1cc(O)c2c(c1)C(=O)c1cc(O)cc(O)c1C2=O)C(=O)OC` (some centres undefined), which IC50 (Jurkat [1]) is on record?
**A.** The IC50 was over 10 µM.

**Q.** And the IC50 (K562)?
**A.** The IC50 was over 10 µM.

**Q.** And the IC50 (HeLa)?
**A.** Its IC50 is over 10 µM.

**Q.** And the Activity (Jurkat [2])?
**A.** The Activity was “Active”.

**Q.** What about the IC50 (Jurkat [3]) of the same molecule?
**A.** The IC50 was 12 µM.

**Q.** For `CCC(C)[C@H](NC(=O)c1cc(O)c2c(c1)C(=O)c1cc(O)cc(O)c1C2=O)C(=O)O` (some centres undefined), which IC50 (Jurkat [1]) is on record?
**A.** The IC50 was over 10 µM.

**Q.** What about the IC50 (K562) of the same molecule?
**A.** Its IC50 is over 10 µM.

**Q.** What about the IC50 (HeLa) of the same molecule?
**A.** The IC50 was over 10 µM.

**Q.** And the Activity (Jurkat [2])?
**A.** Its Activity is “Active”.

**Q.** And the IC50 (Jurkat [3])?
**A.** The IC50 was 5.4 µM.

**Q.** How did the IC50 (Jurkat [1]) turn out when `CC(C)[C@H](NC(=O)c1cc(O)c2c(c1)C(=O)c1cc(O)c(Cl)c(O)c1C2=O)C(=O)O` was run?
**A.** The IC50 was over 10 µM.

**Q.** And the IC50 (K562)?
**A.** The IC50 was over 10 µM.

**Q.** What about the IC50 (HeLa) of the same molecule?
**A.** Its IC50 is over 10 µM.

**Q.** What about the Activity (Jurkat [2]) of the same molecule?
**A.** The Activity was “Active”.

**Q.** What about the IC50 (Jurkat [3]) of the same molecule?
**A.** The IC50 was 5.1 µM.

**Q.** `CCC(C)[C@H](NC(=O)c1cc(O)c2c(c1)C(=O)c1cc(O)c(Cl)c(O)c1C2=O)C(=O)O` (some centres undefined) was tested. Which IC50 (Jurkat [1]) did it give?
**A.** Its IC50 is over 10 µM.

**Q.** What about the IC50 (K562) of the same molecule?
**A.** The IC50 was over 10 µM.

**Q.** What about the IC50 (HeLa) of the same molecule?
**A.** The IC50 was over 10 µM.

**Q.** And the Activity (Jurkat [2])?
**A.** The Activity was “Active”.

**Q.** `O=C1c2cc(CO)cc(O)c2C(=O)c2c1cc(O)c(Cl)c2O` was tested. Which IC50 (Jurkat [1]) did it give?
**A.** Its IC50 is over 10 µM.

**Q.** What about the IC50 (K562) of the same molecule?
**A.** The IC50 was over 10 µM.

**Q.** And the IC50 (HeLa)?
**A.** The IC50 was over 10 µM.

**Q.** Which results are given for `CC(C)C[C@H](NC(=O)c1cc(O)c2c(c1)C(=O)c1cc(O)c(Cl)c(O)c1C2=O)C(=O)O`?
**A.** IC50 (Jurkat [1]): > 10 µM; IC50 (K562): > 10 µM; IC50 (HeLa): > 10 µM; Activity (Jurkat [2]): Active
